ChEMBL document CHEMBL1136706, “Synthesis and evaluation of a novel series of farnesyl protein transferase inhibitors as non-peptidic CAAX tetrapeptide analogues” (Bioorg Med Chem Lett, 2003)

Columns and labels:
DLD-1 = assay: Concentration required to inhibit 50% of farnesylation of H-Ras in DLD-1 cells; assay type: functional, cell-based; conditions: Homo sapiens
[1] = target: Protein farnesyltransferase (Bos taurus, UniProt P29702+P49355); assay: Inhibit of purified bovine Farnesyl protein transferase.; assay type: protein-complex assay
Outline: (§1)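 Isolated-enzyme inhibition assays (FPTase, and GGPTase I for the GGPTase lines) were run by a previously published method, with n=2 determinations per compound. The read-out is the IC50 in nM.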

[2] = Concentration required to inhibit 50% of GGPTase enzyme activity; outline: as §1

| IC50 (DLD-1) [nM] | IC50 [1] [nM] | IC50 [2] [nM] | Structure (SMILES) |
| --- | --- | --- | --- |
| 200 |  |  | N#Cc1ccc(Cn2cncc2CN(c2ccc(N3CCN(C(=O)c4ccc(Cl)s4)CC3)cc2)S(=O)(=O)c2ccccc2)cc1 |
|  | 20 |  | N#Cc1ccc(Cn2cncc2CN(Cc2cccc(F)c2)c2ccc(N3CCN(C(=O)c4ccc(Cl)s4)CC3)cc2)cc1 |
|  | 600 |  | O=C(c1ccc(Cl)s1)N1CCN(c2ccc(N(Cc3cnc[nH]3)S(=O)(=O)c3ccccc3)cc2)CC1 |
| 7 | 2 | 700 | COc1cccc(C(=O)N(Cc2cncn2Cc2ccc(C#N)cc2)c2ccc(N3CCN(C(=O)c4ccc(Cl)s4)CC3)cc2)c1 |
|  | 600 | > 1000 | O=S(=O)(c1ccccc1)N(Cc1c[nH]cn1)c1ccc(N2CCN(C(=S)Nc3ccccc3)CC2)cc1 |
| 3 |  | > 1000 | N#Cc1ccc(Cn2cncc2CN(C(=O)c2ccccc2)c2ccc(N3CCN(C(=O)c4ccc(Cl)s4)CC3)cc2)cc1 |
|  | 1000 |  | O=C(NC1CCCCC1)N1CCN(c2ccc(N(Cc3cnc[nH]3)S(=O)(=O)c3ccccc3)cc2)CC1 |
|  | 100 | > 1000 | O=S(=O)(c1ccccc1)N(Cc1c[nH]cn1)c1ccc(N2CCN(C(=S)NCCc3ccccc3)CC2)cc1 |
| > 10000 | 2 |  | COc1ccccc1C(=O)N(Cc1cncn1Cc1ccc(C#N)cc1)c1ccc(N2CCN(C(=O)c3ccc(Cl)s3)CC2)cc1 |
| 800 |  | > 1000 | CC(C)C/N=C(\S)N1CCN(c2ccc(N(Cc3c[nH]cn3)S(=O)(=O)c3ccccc3)cc2)CC1 |
|  | 600 |  | O=C(NCc1ccccc1)N1CCN(c2ccc(N(Cc3cnc[nH]3)S(=O)(=O)c3ccccc3)cc2)CC1 |
|  | 60 | > 1000 | O=S(=O)(c1ccccc1)N(Cc1c[nH]cn1)c1ccc(N2CCN(C(=S)NCc3ccccc3)CC2)cc1 |
| 20 |  |  | N#Cc1ccc(Cn2cncc2CN(C(=O)c2ccccc2F)c2ccc(N3CCN(C(=O)c4ccc(Cl)s4)CC3)cc2)cc1 |
| 80 | 2 |  | COc1ccc(C(=O)N(Cc2cncn2Cc2ccc(C#N)cc2)c2ccc(N3CCN(C(=O)c4ccc(Cl)s4)CC3)cc2)cc1 |
| 2 | 2 | > 1000 | N#Cc1ccc(Cn2cncc2CN(C(=O)c2cccc(Cl)c2)c2ccc(N3CCN(C(=O)c4ccc(Cl)s4)CC3)cc2)cc1 |
|  | 30 | > 1000 | O=S(=O)(c1ccccc1)N(Cc1c[nH]cn1)c1ccc(N2CCN(C(=S)NCC3CCCCC3)CC2)cc1 |
| 6 |  | > 1000 | N#Cc1ccc(Cn2cncc2CN(C(=O)c2cccc(F)c2)c2ccc(N3CCN(C(=O)c4ccc(Cl)s4)CC3)cc2)cc1 |
|  | 70 |  | N#Cc1ccc(Cn2cncc2CNc2ccc(N3CCN(C(=O)c4ccc(Cl)s4)CC3)cc2)cc1 |
| 1000 | 20 | > 1000 | O=S(=O)(c1ccccc1)N(Cc1c[nH]cn1)c1ccc(N2CCN(C(=S)NC3CCCCC3)CC2)cc1 |
|  | 70 |  | N#Cc1ccc(Cn2cncc2CN(Cc2ccc(F)cc2)c2ccc(N3CCN(C(=O)c4ccc(Cl)s4)CC3)cc2)cc1 |
|  | 1000 |  | O=C(Nc1ccccc1)N1CCN(c2ccc(N(Cc3cnc[nH]3)S(=O)(=O)c3ccccc3)cc2)CC1 |
